Data as given in PMC10951637 (iScience, 2024).

Legend:
[1] = tested on: diabetic db/db mice; assay: Chronic efficacy study; type: in vivo; conditions: for HbA1c value attenuated from baseline / body weight increase: 25 nmol/kg s.c. once daily for 4 weeks, n = 5; for reduction of AUC glucose 0–210 min, OGTT day 15: chronic study, 25 nmol/kg s.c. once daily, day 15, n = 5
[2] = cited from earlier work
[3] = tested on: blood glucose of non-fasted db/db mice; assay: Hypoglycemic duration assay; type: in vivo, C57BL/6 db/db mice; conditions: single s.c. dose 25 nmol/kg, 0 to 36 h, n = 5
Summary of the method: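 Non-fasted male C57BL/6 db/db mice with free food and water were randomised into groups (n = 5). Each got one s.c. dose of 25 nmol/kg test compound, or PBS as control. Tail-blood glucose was read by glucometer at 0, 0.5, 1, 2, 4, 6, 8, 10, 24 and 36 h. […] Data are mean ± SD, one-way ANOVA with Tukey test.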

[4] = phase 2b, oral, adults with obesity; cited from earlier work
[5] = phase III study (SURPASS-1), across all doses

## liraglutide
[1]
  HbA1c value attenuated from baseline: ~30%
  body weight increase: ~7.4%
  reduction of AUC glucose 0–210 min, OGTT day 15: ~40%

## tirzepatide: imbalanced GLP-1R/GIPR co-agonist, fatty diacid conjugated to K
[2]; in T2D treatment and in obesity independent of diabetes
  weight loss: more than 20%
[2]; [5]
  incidence of gastrointestinal disorders: 28–41%
  study drug discontinuation: 3–7%

## exendin-4: GLP-1R mono-agonist
[3]
  glucose AUC0–36h (in words): comparable to that of the PBS group
[1]
  HbA1c value attenuated from baseline: approximately 15%
  body weight increase: ~6.9%
  reduction of AUC glucose 0–210 min, OGTT day 15: ~18%

## N#Cc1ccc(COc2cccc(C3CCN(Cc4nc5ccc(C(=O)O)cc5n4C[C@@H]4CCO4)CC3)n2)c(F)c1 [Danuglipron]
[4]
  discontinuation rate: greater than 50%
  rate of diarrhea: 25%
  rate of nausea: 73%
  rate of vomiting: 47%
